Measurements as given in PMC8162271 (Chemical Science, 2020).
pIC50: −log10 of the molar value.

Assays:
[1] = Trolox equivalent antioxidant capacity; settings: TEAC assay, result in words
Method in brief: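 Radical quenching was measured with the cationic radical of 2,2′-azino-bis(3-ethylbenzthiazoline-6-sulphonic acid) as substrate, in EtOH at 25 °C. Absorbance was read at 734 nm, and capacity is expressed relative to the vitamin E analog Trolox as Trolox equivalents.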

[2] = target: Electrophorus electricus AChE (eeAChE) (Electrophorus electricus, UniProt O42275); assay: AChE activity assay; assay type: biochemical; settings: for inhibition of the activity of AChE: eeAChE, result in words; for pIC50: AChE IC50, eeAChE, fluorometric assay
Sequence of Electrophorus electricus AChE (eeAChE) (O42275 24-633): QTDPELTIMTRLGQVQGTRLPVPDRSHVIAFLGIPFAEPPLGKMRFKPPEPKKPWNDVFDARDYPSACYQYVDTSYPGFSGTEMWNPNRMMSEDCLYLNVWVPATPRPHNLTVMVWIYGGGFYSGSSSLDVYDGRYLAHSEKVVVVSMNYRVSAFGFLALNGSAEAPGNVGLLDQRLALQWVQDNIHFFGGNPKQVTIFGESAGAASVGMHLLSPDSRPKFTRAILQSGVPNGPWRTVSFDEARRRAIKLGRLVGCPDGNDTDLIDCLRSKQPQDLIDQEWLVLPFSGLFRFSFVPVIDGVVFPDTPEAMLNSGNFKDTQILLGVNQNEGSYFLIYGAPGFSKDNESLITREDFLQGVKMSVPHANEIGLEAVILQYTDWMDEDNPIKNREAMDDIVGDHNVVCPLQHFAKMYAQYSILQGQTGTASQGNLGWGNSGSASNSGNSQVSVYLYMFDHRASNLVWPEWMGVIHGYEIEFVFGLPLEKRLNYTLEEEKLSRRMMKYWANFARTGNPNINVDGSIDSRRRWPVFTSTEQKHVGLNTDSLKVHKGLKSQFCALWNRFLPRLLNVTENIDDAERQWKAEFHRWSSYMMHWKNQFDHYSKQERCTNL

[3] = target: metal-free Aβ42 (Homo sapiens, UniProt P05067); assay: Aβ42 aggregation inhibition experiments; assay type: biochemical; settings: [Aβ42] 25 μM, [flavonoid] 50 μM, pH 7.4, 37 °C, 24 h
Sequence of metal-free Aβ42 (P05067 672-713): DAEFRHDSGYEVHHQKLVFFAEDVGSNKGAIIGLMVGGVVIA
Method in brief: (§1)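 Freshly prepared Aβ42 (25 μM), metal-free or with ZnCl2 (25 μM), incubated with test compound (50 μM) at pH 7.4, 37 °C, for 24 h with constant agitation. Species sizes were resolved by gel/Western blot probed with anti-Aβ antibody 6E10. Band intensities were quantified and normalized to the matching untreated control (ISample/IControl). Aggregate morphology was imaged by TEM.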

[4] = target: Cu(II)–Aβ42 (Homo sapiens, UniProt P05067); assay: Aβ42 aggregation inhibition experiments; assay type: biochemical; settings: 24 h; for MW distribution of Aβ42 species by gel/Western blot: [Aβ42] 25 μM, [CuCl2] 25 μM, [flavonoid] 50 μM, pH 6.6, 37 °C; for morphology of Aβ42 aggregates by TEM: Cu(II)–Aβ42, [flavonoid] 50 μM
Sequence of Cu(II)–Aβ42 (P05067 672-713): as above

[5] = target: Zn(II)–Aβ42 (Homo sapiens, UniProt P05067); assay: Aβ42 aggregation inhibition experiments; assay type: biochemical; settings: 24 h; for MW distribution of Aβ42 species by gel/Western blot: [Aβ42] 25 μM, [ZnCl2] 25 μM, [flavonoid] 50 μM, pH 7.4, 37 °C; for morphology of Aβ42 aggregates by TEM: Zn(II)–Aβ42, [flavonoid] 50 μM
Sequence of Zn(II)–Aβ42 (P05067 672-713): as above
Method in brief: as §1

[6] = target: preformed metal-free Aβ42 aggregates (Homo sapiens, UniProt P05067); assay: Aβ42 disaggregation experiments; assay type: biochemical; settings: preformed aggregates (24 h) then [flavonoid] 50 μM 24 h, pH 7.4
Sequence of preformed metal-free Aβ42 aggregates (P05067 672-713): as above
Method in brief: (§2)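 Aβ42 (25 μM), with or without metal ions, was pre-incubated for 24 h to form aggregates, then exposed to test compound for a further 24 h. Species sizes were analysed by gel/Western blot with anti-Aβ antibody 6E10. Band intensities were quantified as a ratio to the matching control (ISample/IControl). Morphology was examined by TEM.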

[7] = target: preformed Cu(II)–Aβ42 aggregates (Homo sapiens, UniProt P05067); assay: Aβ42 disaggregation experiments; assay type: biochemical
Sequence of preformed Cu(II)–Aβ42 aggregates (P05067 672-713): as above
Method in brief: as §2

[8] = Interaction with Cu; assay type: physicochemical; settings: UV-Vis; indicative of oxidation
Method in brief: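 UV-Vis absorption spectra of test compound (25 μM) recorded with CuCl2 at 0, 12.5, 25, 50 and 125 μM. Medium was 20 mM HEPES, pH 6.6, 150 mM NaCl, or EtOH for some compounds. Additional spectra were taken after adding 0.5, 1 and 2 equiv of CuCl2.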

[9] = target: preformed Zn(II)–Aβ42 aggregates (Homo sapiens, UniProt P05067); assay: Aβ42 disaggregation experiments; assay type: biochemical
Sequence of preformed Zn(II)–Aβ42 aggregates (P05067 672-713): as above
Method in brief: as §2

Row | Compound | radical scavenging activity, compared to Trolox [1] | inhibition of the activity of AChE [2] | MW distribution of Aβ42 species by gel/Western blot [3] | MW distribution of Aβ42 species by gel/Western blot [4] | MW distribution of Aβ42 species by gel/Western blot [5] | MW distribution of Aβ42 species by gel/Western blot [6] | pIC50 [2] | morphology of Aβ42 aggregates by TEM [4] | morphology of Aβ42 aggregates by TEM [5] | morphology of preformed aggregates by TEM [7] | absorption band at ca. 400–440 nm at greater Cu(II) concentrations [8] | morphology of preformed aggregates by TEM [9]
1 | O=c1cc(-c2ccc(O)cc2)oc2cc(O)cc(O)c12 [Api, Apigenin] | negligible | not inhibited | did not exhibit significant reactivity | did not exhibit significant reactivity | did not exhibit significant reactivity | did not exhibit notable reactivity |  |  |  |  |  | 
2 | O=c1cc(-c2ccccc2)oc2cc(O)cc(O)c12 [Chr, chrysin] | negligible | not inhibited | did not exhibit significant reactivity | did not exhibit significant reactivity | did not exhibit significant reactivity | did not exhibit notable reactivity |  |  |  |  |  | 
3 | O=c1c(O)c(-c2ccccc2)oc2cccc(O)c12 [DHF, 3,5-dihydroxyflavone] |  |  | did not exhibit significant reactivity | did not exhibit significant reactivity | did not exhibit significant reactivity | did not exhibit notable reactivity | < 5.70 |  |  |  |  | 
4 | O=c1c(-c2ccccc2)coc2cc(O)cc(O)c12 [DHIF, 5,7-dihydroxyisoflavone] | negligible |  | did not exhibit significant reactivity | did not exhibit significant reactivity | did not exhibit significant reactivity | did not exhibit notable reactivity |  |  |  |  |  | 
5 | O=c1c(O)c(-c2ccccc2)oc2cc(O)cc(O)c12 [Gal, galangin] |  |  | did not exhibit significant reactivity | did not exhibit significant reactivity | did not exhibit significant reactivity | did not exhibit notable reactivity |  | did not significantly alter the morphologies | fibrillar aggregates similar to those from the compound-free Zn(II)–Aβ42 sample |  |  | 
6 | O=c1c(-c2ccc(O)cc2)coc2cc(O)cc(O)c12 [Gen, genistein] |  |  | did not exhibit significant reactivity | did not exhibit significant reactivity | did not exhibit significant reactivity | did not exhibit notable reactivity |  |  |  |  |  | 
7 | O=c1cc(-c2ccccc2)oc2cccc(O)c12 [HF, 5-hydroxyflavone] | negligible | not inhibited | did not exhibit significant reactivity | did not exhibit significant reactivity | did not exhibit significant reactivity | did not exhibit notable reactivity | < 5.70 | did not significantly alter the morphologies | fibrillar aggregates similar to those from the compound-free Zn(II)–Aβ42 sample |  |  | 
8 | O=c1c(-c2ccccc2)coc2cccc(O)c12 [HIF, 5-hydroxyisoflavone] | negligible | not inhibited | did not exhibit significant reactivity | did not exhibit significant reactivity | did not exhibit significant reactivity | did not exhibit notable reactivity |  |  |  |  |  | 
9 | O=c1c(O)c(-c2ccc(O)cc2)oc2cc(O)cc(O)c12 [Kae, kaempferol] |  |  | did not significantly influence | increased the signal in the range of ca. 7–50 kDa | did not significantly influence | did not impact |  | amorphous assemblies distinct from native Aβ42 fibrils | fibrillar aggregates similar to those from the compound-free Zn(II)–Aβ42 sample | a mixture of amorphous aggregates and thinner chopped fibrils | diminished | 
10 | O=c1cc(-c2ccc(O)c(O)c2)oc2cc(O)cc(O)c12 [Lut, luteolin] |  |  | minor change | increased the signal in the range of ca. 7–50 kDa | altered the aggregation of Zn(II)–Aβ42, resulting in diverse MW distributions from ca. 15 to 50 kDa | did not impact |  | decreased the degree of branching in the fibrils | thinner chopped fibrils | a mixture of amorphous aggregates and thinner chopped fibrils |  | 
11 | O=c1c(-c2ccc(O)c(O)c2)coc2cc(O)cc(O)c12 [Oro, orobol] |  |  | minor change | significantly decreased the band intensity of the entire range (7–270 kDa) | altered the aggregation of Zn(II)–Aβ42, resulting in diverse MW distributions from ca. 15 to 50 kDa | very mildly varied the MW distribution |  | thinner and shorter aggregates | thinner chopped fibrils | a mixture of amorphous aggregates and thinner chopped fibrils |  | shorter fibrils
12 | O=c1c(O)c(-c2ccc(O)c(O)c2)oc2cc(O)cc(O)c12 [Que, Quercetin] |  |  | minor change | increased the smearing band intensity at ca. 7–270 kDa | altered the aggregation of Zn(II)–Aβ42, resulting in diverse MW distributions from ca. 15 to 50 kDa | very mildly varied the MW distribution |  | significantly shorter fibrillar aggregates | thinner chopped fibrils | a mixture of amorphous aggregates and thinner chopped fibrils | diminished | shorter fibrils
